Laboratory results taken from publication PMC9299520 (Nature structural & molecular biology, 2022).

How the values were obtained:
5-HT5AR [1] = biological target: T1, 5-HT5AR (Homo sapiens, UniProt P47898); assay: BRET1 miniGi recruitment assay; assay type: cell-based; settings: wild type 5-HT5AR
Procedure, shortened: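 Transfected cells were plated after at least 24 h onto poly-lysine-coated plates in DMEM with 1% dialyzed FBS, at 40,000 cells/well, and left overnight. They were washed with HBSS/20 mM HEPES pH 7.4, then given coelenterazine h (5 μM final) and test compound dilutions with 0.3% BSA and 0.03% ascorbic acid. After 10 min at room temperature, emissions at 485 and 530 nm were read, and eYFP/Rluc BRET ratio was plotted against concentration.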

5-HT5AR [2] = biological target: T1, 5-HT5AR; assay: BRET2 Gi1-activation assay, WT 5-HT5AR; assay type: cell-based; settings: normalized to % of 5-HT
mutant 5-HT5AR [3] = assay: BRET2 Gi1-activation assay, mutant 5-HT5ARs; assay type: cell-based, human; settings: for effect on Gi1 activation: mutants S204A and S204G
mutant 5-HT5AR [4] = biological target: mutant 5-HT5AR (Homo sapiens, UniProt P47898, E305A); assay: BRET2 Gi1-activation assay, mutant 5-HT5ARs; assay type: cell-based; settings: mutant E305A
mutant 5-HT5AR (Homo sapiens, UniProt P47898, E305A), sequence (P47898 whole entry E305A): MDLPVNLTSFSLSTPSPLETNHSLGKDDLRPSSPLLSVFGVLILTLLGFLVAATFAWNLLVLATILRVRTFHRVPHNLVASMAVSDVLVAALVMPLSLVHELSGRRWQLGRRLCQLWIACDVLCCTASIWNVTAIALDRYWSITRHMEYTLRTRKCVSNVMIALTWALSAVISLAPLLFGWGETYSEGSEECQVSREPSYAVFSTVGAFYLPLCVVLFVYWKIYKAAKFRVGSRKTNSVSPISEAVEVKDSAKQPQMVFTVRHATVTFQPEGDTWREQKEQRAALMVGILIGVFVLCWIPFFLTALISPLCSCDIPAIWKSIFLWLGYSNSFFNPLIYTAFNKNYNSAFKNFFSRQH

mutant 5-HT5AR [5] = biological target: mutant 5-HT5AR (Homo sapiens, UniProt P47898, S204C); assay: BRET2 Gi1-activation assay, mutant 5-HT5ARs; assay type: cell-based; settings: mutant S204C
mutant 5-HT5AR (Homo sapiens, UniProt P47898, S204C), sequence (P47898 whole entry S204C): as the sequence (P47898 whole entry E305A) above, with S204C, A305E counted along it

mutant 5-HT5AR [6] = biological target: mutant 5-HT5AR (Homo sapiens, UniProt P47898, A227L); assay: BRET2 Gi1-activation assay, mutant 5-HT5ARs; assay type: cell-based; settings: mutant A227L versus WT
mutant 5-HT5AR (Homo sapiens, UniProt P47898, A227L), sequence (P47898 whole entry A227L): as the sequence (P47898 whole entry E305A) above, with A227L, A305E counted along it

T1 sequence (P47898 whole entry): as the sequence (P47898 whole entry E305A) above, with A305E counted along it

`NCCc1c[nH]c2ccc(C(N)=O)cc12` [5-CT, 5-carboxamidotryptamine] was tested, and the miniGi recruitment (5-HT5AR [1]) was “unable to efficiently recruit miniGi”, the “agonist type for Gi signaling” value (5-HT5AR [2]) was “full agonist” and the “effect on Gi1 activation” value (mutant 5-HT5AR [3]) was “dramatically reduced the potency”. The “effect on activation of Gi1 signaling” value (mutant 5-HT5AR [4]) was “failed to show a large effect” and the “effect on Gi1 activation” value (mutant 5-HT5AR [5]) was “severely affected”.
In the case of `NCCc1c[nH]c2ccc(O)cc12` [5-HT, 5-hydroxytryptamine], the “effect on Gi1 activation” value (mutant 5-HT5AR [3]) is reported as “modest effects on both the potency and efficacy”, the “improvement of potency of Gi1 activation” value (mutant 5-HT5AR [3]; {}) is reported as “more than 30 fold” and the “increase of efficacy of Gi1 activation” value (mutant 5-HT5AR [6]) is reported as 20%. For the same compound, the “effect on Gi1 activation” value (mutant 5-HT5AR [5]) was “severely affected”.
With `CC[C@@H](CO)NC(=O)[C@@H]1C=C2c3cccc4[nH]cc(c34)C[C@H]2N(C)C1` [methylergometrine] the “agonist type for Gi signaling” value (5-HT5AR [2]) was “full agonist”.
